# Measurements from ChEMBL document CHEMBL4257459, “Synergistic antifungal effect of cyclized chalcone derivatives and fluconazole against Candida albicans” (2017).
# Activity calls are given as the source filed them. The calls are words filed in the database; no cut-off is given here.
# What was measured:
# Candida albicans [1] = test: Antifungal activity against fluconazole resistant Candida albicans 167-2 by CLSI protocol based broth microdilution method; format: functional
# Method in brief: (§1)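 Broth microdilution per CLSI M27-A3 against clinical C. albicans isolates. Strains sub-cultured at least twice on Tryptone Soya Agar, 37 °C, 48 h. Compounds dissolved in DMSO at 2000 μg mL–1 stock. Fluconazole positive control, plus culture, media and vehicle controls. Run in duplicate; MIC in μg mL–1.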
# Candida albicans [2] = test: Antifungal activity against fluconazole resistant Candida albicans A171 by CLSI protocol based broth microdilution method; format: functional; method in brief: as §1
# Candida albicans [3] = test: Antifungal activity against fluconazole resistant Candida albicans 167-1 by CLSI protocol based broth microdilution method; format: functional; method in brief: as §1
# Candida albicans [4] = test: Antifungal activity against fluconazole susceptible Candida albicans 002B1 by CLSI protocol based broth microdilution method; format: functional
# Method in brief: (§2)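 Clinical isolates and control strain subcultured at least twice on TSA, 37 °C, 48 h. MICs by CLSI M27-A3 broth microdilution; compounds dissolved in DMSO to 2000 μg mL–1 stock. Fluconazole positive control, culture, media and DMSO vehicle controls in each run. Duplicate experiments; MIC in μg mL–1.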
# Candida albicans [5] = test: Antifungal activity against fluconazole susceptible Candida albicans 003gr by CLSI protocol based broth microdilution method; format: functional; method in brief: as §2
# Candida albicans [6] = test: Antifungal activity against fluconazole susceptible Candida albicans 004gr by CLSI protocol based broth microdilution method; format: functional; method in brief: as §2
# Candida albicans [7] = test: Antifungal activity against fluconazole susceptible Candida albicans 004B1 by CLSI protocol based broth microdilution method; format: functional; method in brief: as §2
# Candida albicans [8] = test: Antifungal activity against fluconazole susceptible Candida albicans 0079gr by CLSI protocol based broth microdilution method; format: functional; method in brief: as §2
# Candida albicans [9] = test: Antifungal activity against fluconazole susceptible Candida albicans 0072gr by CLSI protocol based broth microdilution method; format: functional; method in brief: as §2
# Candida albicans [10] = test: Antifungal activity against Candida albicans ATCC 90028 by CLSI protocol based broth microdilution method; format: functional; method in brief: as §2
# Candida albicans [11] = test: Inhibition of ergosterol biosynthesis in fluconazole resistant Candida albicans A171 at 8 ug/ml relative to control; format: functional
# Method in brief: (§3)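 Total sterols quantified by alcoholic KOH extraction in cells grown in 50 ml TSB with compounds at MIC and ½ MIC; untreated and 8 μg mL–1 fluconazole controls. Spectral scan; ergosterol content from A281.5 and A230 absorbances, dilution factor and pellet weight, correcting for 24(28) DHE.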
# Candida albicans [12] = test: Inhibition of ergosterol biosynthesis in fluconazole susceptible Candida albicans ATCC 90028 at 8 ug/ml relative to control; format: functional; method in brief: as §3
# Candida albicans [13] = test: Up regulation of ERG11 gene expression in fluconazole resistant Candida albicans A171 at 8 ug/ml after 2 hrs by qRT PCR analysis; format: functional, organism-based
# Method in brief: (§4)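 Cells exposed 2 h to test agents at MIC. Total RNA isolated, cDNA synthesized, qPCR for ERG11 with ACT1 as endogenous control. Triplicate independent experiments, reported as mean ± standard deviation.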
# Candida albicans [14] = test: Down regulation of ERG11 gene expression in fluconazole susceptible Candida albicans ATCC 90028 at 8 ug/ml after 2 hrs by qRT PCR analysis; format: functional, organism-based; method in brief: as §4
# Candida albicans [15] = test: Antifungal activity against fluconazole resistant Candida albicans A171 in presence of fluconazole by CLSI protocol based broth microdilution method; format: functional
# Method in brief: (§5)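 Checkerboard-style combination with fluconazole at a 1 : 1 ratio, over concentrations 2–4 fold below each agent's MIC alone, by CLSI broth microdilution. Fractional inhibitory concentration index calculated and interpreted as synergy (<0.5), additive (0.5–1), indifferent or antagonistic.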
# Candida albicans [16] = test: Antifungal activity against fluconazole resistant Candida albicans 167-1 in presence of fluconazole by CLSI protocol based broth microdilution method; format: functional; method in brief: as §5
# Candida albicans [17] = test: Antifungal activity against fluconazole resistant Candida albicans 167-2 in presence of fluconazole by CLSI protocol based broth microdilution method; format: functional; method in brief: as §5
# Candida albicans [18] = test: Antifungal activity against fluconazole susceptible Candida albicans 002B1 in presence of fluconazole by CLSI protocol based broth microdilution method; format: functional
# Candida albicans [19] = test: Antifungal activity against fluconazole susceptible Candida albicans 003gr in presence of fluconazole by CLSI protocol based broth microdilution method; format: functional
# Candida albicans [20] = test: Antifungal activity against fluconazole susceptible Candida albicans 004gr in presence of fluconazole by CLSI protocol based broth microdilution method; format: functional
# Candida albicans [21] = test: Antifungal activity against fluconazole susceptible Candida albicans 004B1 in presence of fluconazole by CLSI protocol based broth microdilution method; format: functional
# Candida albicans [22] = test: Antifungal activity against fluconazole susceptible Candida albicans 0079gr in presence of fluconazole by CLSI protocol based broth microdilution method; format: functional
# Candida albicans [23] = test: Antifungal activity against fluconazole susceptible Candida albicans 0072gr in presence of fluconazole by CLSI protocol based broth microdilution method; format: functional
# Candida albicans [24] = test: Antifungal activity against Candida albicans ATCC 90028 in presence of fluconazole by CLSI protocol based broth microdilution method; format: functional
# Candida albicans [25] = test: Inhibition of ABC efflux pumps in fluconazole resistant Candida albicans A171 assessed as reduction in energy-dependent rhodamine 6G efflux in presence of 0.1 M glucose after 25 mins by fluorescence assay relative to control
# Method in brief: (§6)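 Cells grown in TSB at 37 °C for 8 h, washed, resuspended in glucose-free PBS at 1 × 10^8 cells. De-energized 45 min with 5 mM deoxyglucose plus 5 mM dinitrophenol. […] Washed, sampled 5–25 min, then 0.1 M glucose added. Absorbance 527 nm, R6G from standard curve.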
# Candida albicans [26] = test: Inhibition of ABC efflux pumps in fluconazole resistant Candida albicans 167-1 assessed as reduction in energy-dependent rhodamine 6G efflux in presence of 0.1 M glucose after 25 mins […] relative to control
# Candida albicans [27] = test: Inhibition of ABC efflux pumps in fluconazole resistant Candida albicans 167-2 assessed as reduction in energy-dependent rhodamine 6G efflux in presence of 0.1 M glucose after 25 mins […] relative to control
# Candida albicans [28] = test: Inhibition of ABC efflux pumps in fluconazole susceptible Candida albicans 002B1 assessed as reduction in energy-dependent rhodamine 6G efflux in presence of 0.1 M glucose after 25 mins […] relative to control
# Candida albicans [29] = test: Inhibition of ABC efflux pumps in fluconazole susceptible Candida albicans 003gr assessed as reduction in energy-dependent rhodamine 6G efflux in presence of 0.1 M glucose after 25 mins […] relative to control
# Candida albicans [30] = test: Inhibition of ABC efflux pumps in fluconazole susceptible Candida albicans 004gr assessed as reduction in energy-dependent rhodamine 6G efflux in presence of 0.1 M glucose after 25 mins by fluorescence assay relative to control; method in brief: as §6
# Candida albicans [31] = test: Inhibition of ABC efflux pumps in fluconazole susceptible Candida albicans 004B1 assessed as reduction in energy-dependent rhodamine 6G efflux in presence of 0.1 M glucose after 25 mins by fluorescence assay relative to control; method in brief: as §6
# Candida albicans [32] = test: Inhibition of ABC efflux pumps in fluconazole susceptible Candida albicans 0079gr assessed as reduction in energy-dependent rhodamine 6G efflux in presence of 0.1 M glucose after 25 mins by fluorescence assay relative to control; method in brief: as §6
# Candida albicans [33] = test: Inhibition of ABC efflux pumps in fluconazole susceptible Candida albicans 0072gr assessed as reduction in energy-dependent rhodamine 6G efflux in presence of 0.1 M glucose after 25 mins […] relative to control
# Candida albicans [34] = test: Inhibition of ergosterol biosynthesis in fluconazole resistant Candida albicans A171 at 0.5 to 1 times MIC relative to control; format: functional; method in brief: as §3
# Candida albicans [35] = test: Inhibition of ergosterol biosynthesis in fluconazole susceptible Candida albicans ATCC 90028 at 0.5 to 1 times MIC relative to control; format: functional
# Method in brief: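 ATCC90028 grown in 50 ml TSB with MIC and ½ MIC of compound; untreated and 8 μg mL–1 fluconazole controls. Sterols extracted by alcoholic KOH method and spectrophotometrically scanned; ergosterol % calculated from A281.5 and A230 (E values 290 and 518) with dilution factor, per pellet weight.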
# Candida albicans [36] = test: Down regulation of ERG11 gene expression in fluconazole resistant Candida albicans A171 at MIC after 2 hrs by qRT PCR analysis relative to control; format: functional; method in brief: as §4
# Candida albicans [37] = test: Down regulation of ERG11 gene expression in fluconazole susceptible Candida albicans ATCC 90028 at MIC after 2 hrs by qRT PCR analysis relative to control; format: functional
# Method in brief: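 Cells exposed to compound at MIC for 2 h; total RNA isolated, cDNA synthesised, ERG11 measured by real-time qPCR with ACT1 as endogenous control. Triplicate independent experiments; mean ± standard deviation.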
smiles,measurement,setting,value
OC(Cn1cncn1)(Cn1cncn1)c1ccc(F)cc1F [FLUCONAZOLE],MIC,Candida albicans [1],125 to 500 µg/mL
same,MIC,Candida albicans [2],125 to 500 µg/mL
same,MIC,Candida albicans [3],125 to 500 µg/mL
same,MIC,Candida albicans [4],2 to 8 µg/mL
same,MIC,Candida albicans [5],2 to 8 µg/mL
same,MIC,Candida albicans [6],2 to 8 µg/mL
same,MIC,Candida albicans [7],2 to 8 µg/mL
same,MIC,Candida albicans [8],2 to 8 µg/mL
same,MIC,Candida albicans [9],2 to 8 µg/mL
same,MIC,Candida albicans [10],2 to 8 µg/mL
same,inhibition at 8 µg/mL,Candida albicans [11],11%
same,inhibition at 8 µg/mL,Candida albicans [12],100%
same,Activity,Candida albicans [13],inactive
same,inhibition,Candida albicans [14],Active
c1ccc(-c2cc(-c3ccc(-c4cc(-c5ccccc5)n[nH]4)cc3)[nH]n2)cc1,MIC,Candida albicans [1],31 to 125 µg/mL
same,MIC,Candida albicans [2],31 to 125 µg/mL
same,MIC,Candida albicans [3],31 to 125 µg/mL
same,MIC,Candida albicans [4],2 to 16 µg/mL
same,MIC,Candida albicans [5],2 to 16 µg/mL
same,MIC,Candida albicans [6],2 to 16 µg/mL
same,MIC,Candida albicans [7],2 to 16 µg/mL
same,MIC,Candida albicans [8],2 to 16 µg/mL
same,MIC,Candida albicans [9],2 to 16 µg/mL
same,MIC,Candida albicans [10],2 to 16 µg/mL
same,fractional inhibitory concentration index (FICI),Candida albicans [15],0.531 - 2.27
same,fractional inhibitory concentration index (FICI),Candida albicans [16],0.531 - 2.27
same,fractional inhibitory concentration index (FICI),Candida albicans [17],0.531 - 2.27
same,fractional inhibitory concentration index (FICI),Candida albicans [18],0.63 - 1.5
same,fractional inhibitory concentration index (FICI),Candida albicans [19],0.63 - 1.5
same,fractional inhibitory concentration index (FICI),Candida albicans [20],0.63 - 1.5
same,fractional inhibitory concentration index (FICI),Candida albicans [21],0.63 - 1.5
same,fractional inhibitory concentration index (FICI),Candida albicans [22],0.63 - 1.5
same,fractional inhibitory concentration index (FICI),Candida albicans [23],0.63 - 1.5
same,fractional inhibitory concentration index (FICI),Candida albicans [24],0.63 - 1.5
same,inhibition,Candida albicans [25],< 20%
same,inhibition,Candida albicans [26],< 20%
same,inhibition,Candida albicans [27],< 20%
same,inhibition,Candida albicans [28],< 20%
same,inhibition,Candida albicans [29],< 20%
same,inhibition,Candida albicans [30],< 20%
same,inhibition,Candida albicans [31],< 20%
same,inhibition,Candida albicans [32],< 20%
same,inhibition,Candida albicans [33],< 20%
same,inhibition (INH),Candida albicans [34],49 - 94%
same,inhibition (INH),Candida albicans [35],66 - 99%
same,fold change (FC),Candida albicans [36],1.25 - 10
same,fold change (FC),Candida albicans [37],1.5 - 13
